# In the library only some 1.6% were active in any assay of this set; here they are far more common.
# SR-BI HDL uptake – inhibitors of mouse SR-BI mediated HDL lipid uptake. Q61009. ldlA[mSR-BI] CHO cells, DiI-HDL uptake fluorescence, 3 h. inhibition, % at 12.5 µM. 0.96% of 320,000 active;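 active = mean replicate inhibition of at least 70% and a set share of replicates each scoring 70 or more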
# Target sequence (Q61009 whole entry, looked up): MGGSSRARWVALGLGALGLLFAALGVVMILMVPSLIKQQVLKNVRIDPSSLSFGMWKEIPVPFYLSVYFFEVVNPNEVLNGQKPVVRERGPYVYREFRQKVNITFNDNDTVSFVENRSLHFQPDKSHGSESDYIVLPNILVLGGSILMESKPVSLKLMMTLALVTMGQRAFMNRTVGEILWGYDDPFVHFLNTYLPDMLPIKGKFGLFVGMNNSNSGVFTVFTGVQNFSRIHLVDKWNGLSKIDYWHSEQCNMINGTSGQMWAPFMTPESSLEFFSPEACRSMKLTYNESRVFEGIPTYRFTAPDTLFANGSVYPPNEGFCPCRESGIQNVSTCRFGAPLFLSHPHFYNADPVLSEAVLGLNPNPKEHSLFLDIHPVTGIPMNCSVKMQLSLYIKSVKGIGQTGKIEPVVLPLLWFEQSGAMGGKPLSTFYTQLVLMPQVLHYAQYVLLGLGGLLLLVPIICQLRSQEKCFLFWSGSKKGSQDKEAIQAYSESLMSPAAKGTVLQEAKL
# SR-BI uptake up – activators of SR-BI mediated HDL lipid uptake | CHO ldlA[mSR-BI] cells, DiI-HDL uptake fluorescence, 3 h; 100 = double the neutral-control signal | activation, % at 12.5 µM | 0.096% of 320,000 active | AID 504775;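 active = mean replicate activation of at least 60% and every replicate at or above 60%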
#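 Test system: SR-BI-overexpressing, LDLR-lacking CHO cells; Medium: Ham's F12 with 0.5% BSA, HEPES 25 mM, pH 7.4; Schedule: 3 h, 37 °C; Technique: bottom-read fluorescence, 550/595 nm.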
# Vif inh – inhibitors of HIV Vif | AID 602346 | HEK293T cells, Vif self-association by quenched fluorescence, imaging, 24 h | inhibition, % at 7.49 µM | 0.35% of 340,000 active; in the data active = inhibition above about 50%, passing the limit was not always enough
# Bfl-1 A1 inh – inhibitors of the anti-apoptotic protein A1, read as caspase activation. MEF A1-2A-BIM cells, Caspase-Glo 3/7 luminescence, 3 h; percent of clofoctol response, vehicle zero. caspase activation, % (concentration not given with the values). 0.066% of 330,000 active. AID 2462;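 active = over half of replicate activation scores above 10%, or exactly half above 10 with the replicate mean above 10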
# H9c2 TAG inh – triacylglycerol accumulation inhibition; H9c2 cells, Nile Red lipid (TAG) fluorescence; cells loaded with 200 µM oleic acid; inhibition, % at 12.5 µM; 0.66% of 230,000 active;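 active = pattern-corrected inhibition of lipid staining of at least 50% with the nuclear-stain viability signal not falling by more than 50%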
# H9c2 TAG conf – triacylglycerol accumulation inhibition, confirmation. shares compounds with H9c2 TAG inh. AID 651629. H9c2 lipid accumulation, Nile Red fluorescence; cells loaded with 200 µM oleic acid. 71% of 990 active. inhibition, % at 12.5 µM;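 active = mean inhibition across replicates of 40% or more; inactive = mean inhibition below 40%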
# Numbers stand for hits; n = inactive; x = not tested or not shown.
SMILES,SR-BI HDL uptake,SR-BI uptake up,Vif inh,Bfl-1 A1 inh,H9c2 TAG inh,H9c2 TAG conf
O=C(c1ccoc1)N1CCN(c2cc(-c3cccnc3)nc3cc(-c4cccc(Cl)c4)nn23)CC1,x,x,n,x,52,41
Cc1ccc(NC(=O)c2nc[nH]c2C(=O)NCCCCNC(=O)c2[nH]cnc2C(=O)Nc2ccc(C)cc2)cc1,n,n,n,n,66,86
COc1cc(NC(=O)CCCN2C(=O)NC(C)(C)C2=O)cc(OC)c1,n,n,n,n,n,x
Cc1ccc(NC(=O)c2nc[nH]c2C(=O)NCCCCCCNC(=O)c2[nH]cnc2C(=O)Nc2ccc(C)cc2)cc1,n,n,n,n,109,95
CCOC(=O)c1ccc(NC(=O)c2nc[nH]c2C(=O)NCCCCNC(=O)c2[nH]cnc2C(=O)Nc2ccc(C(=O)OCC)cc2)cc1,n,n,n,n,122,86
O=C(c1ccoc1)N1CCN(c2cc(-c3ccccc3)nc3cc(-c4ccc(Br)cc4)nn23)CC1,x,x,n,x,75,65
O=C(Nc1cccc(Cl)c1)c1nc[nH]c1C(=O)NCCCNC(=O)c1[nH]cnc1C(=O)Nc1cccc(Cl)c1,n,n,n,n,70,85
O=C(CN1CCCc2ccccc21)N/N=C/c1ccccc1,n,n,n,n,n,x
COc1ccc(OC)c2sc(NC(=O)c3ccc(Br)s3)nc12,n,n,n,n,n,x
CN(C)S(=O)(=O)c1cccc(C(=O)Nc2ccccc2C(=O)NC2CC2)c1,n,n,n,n,n,x
O=C(c1ccoc1)N1CCN(c2cc(-c3ccncc3)nc3cc(-c4cccc(Cl)c4)nn23)CC1,x,x,n,x,63,49
CCC(C)NC(=O)CN(C1CCCCC1)S(=O)(=O)c1ccc(F)cc1 (configuration not stated),n,n,n,n,n,x
CC(=O)OCC(=O)[C@@]12OC3(CCCC3)O[C@@H]1C[C@H]1[C@@H]3CCC4=CC(=O)C=C[C@]4(C)[C@@]3(F)[C@@H](O)C[C@@]12C,n,n,n,n,57,64
COc1ccc(-n2nnnc2CNC(=O)C(=O)c2c(C)[nH]c3ccccc23)cc1,n,n,n,n,n,x
C#CCN(C[C@@H]1[C@@H](OC(=O)NCC2CCCCC2)[C@@H](OC(=O)NCC2CCCCC2)CN(C(=O)OC(C)C)N1C(=O)OC(C)C)S(=O)(=O)c1ccc(C)cc1,x,x,n,x,51,61

# Screens deposited in PubChem BioAssay by several laboratories.
